In ChEMBL document CHEMBL2417500, “Cytotoxic diterpenoid pseudodimers from the Korean sponge Phorbas gukhulensis” (J Nat Prod, 2013):

Assays:
K562 [1] = experiment: Cytotoxicity against human K562 cells by MTT assay; type: functional; conditions: read-out: LC50 (the source's name)
Method in brief: (§1)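 LC50 is the concentration giving a 50% drop in cell viability relative to untreated controls without inhibitor. It is read from dose–response curves for each sample and reported as mean ± SD of three independent experiments (n = 3).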

A549 = experiment: Cytotoxicity against human A549 cells by MTT assay; type: functional; conditions: read-out: LC50 (the source's name); method in brief: as §1
[2] = Inhibition of sortase A (unknown origin)
[3] = target: Sodium/potassium-transporting ATPase; experiment: Inhibition of Na+/K+-ATPase (unknown origin); type: protein-complex assay, Homo sapiens
[4] = Inhibition of isocitrate lyase (unknown origin)
K562 [5] = experiment: Ratio of doxorubicin LC50 to compound LC50 for human K562 cells; type: functional

Row | SMILES | CC50 (K562 [1]) [µM] | CC50 (A549) [µM] | IC50 [2] [µM] | IC50 [3] [µM] | IC50 [4] [µM] | RatioLC50 (K562 [5])
1 | COc1cccc2c1C(=O)c1c(O)c3c(c(O)c1C2=O)C[C@@](O)(C(=O)CO)C[C@@H]3O[C@H]1C[C@H](N)[C@H](O)[C@H](C)O1 [DOXORUBICIN] | 0.7 | 0.52 | – | – | – | –
2 | Cc1c([C@H]2[C@@H](C(C)C)CC[C@@]2(C)C(=O)CNCCS(=O)(=O)O)cc([C@]2(O)Cc3cc(O)c(=O)c(C)c4c3[C@@H](O2)[C@H](O)[C@]2(C)CC[C@H](C(C)C)[C@H]42)cc(O)c1=O | 0.32 | 0.11 | > 100 | > 100 | > 100 | –
3 | CO[C@@H](NC(C)=O)[C@H](O)[C@]1(C)CC[C@H](C(C)C)[C@@H]1c1cc([C@]2(O)Cc3cc(O)c(=O)c(C)c4c3[C@@H](O2)[C@H](O)[C@]2(C)CC[C@H](C(C)C)[C@H]42)cc(O)c(=O)c1C | 0.12 | 0.1 | > 100 | > 100 | > 100 | –
4 | CC(=O)N[C@H](O)[C@H](O)[C@]1(C)CC[C@H](C(C)C)[C@@H]1c1cc([C@]2(O)Cc3cc(O)c(=O)c(C)c4c3[C@@H](O2)[C@H](O)[C@]2(C)CC[C@H](C(C)C)[C@H]42)cc(O)c(=O)c1C | 0.44 | 0.55 | > 100 | > 100 | > 100 | –
5 | CC(=O)O[C@@H](C=O)[C@]1(C)CC[C@H](C(C)C)[C@@H]1c1cc(/C(O)=C/c2cc(O)c(=O)c(C)c3c2[C@@H](O)[C@H](O)[C@]2(C)CC[C@H](C(C)C)[C@H]32)cc(O)c(=O)c1C | 0.04 | 0.38 | > 100 | > 100 | > 100 | 17
6 | CC(=O)O[C@@H](C=O)[C@]1(C)CC[C@H](C(C)C)[C@@H]1c1cc([C@]2(O)Cc3cc(O)c(=O)c(C)c4c3[C@@H](O2)[C@H](O)[C@]2(C)CC[C@H](C(C)C)[C@H]42)cc(O)c(=O)c1C [GUKULENIN A] | 0.26 | 0.32 | > 100 | > 100 | > 100 | –
